Data published in ChEMBL document CHEMBL2202989, “New adamantane phenylalkylamines with σ-receptor binding affinity and anticancer activity, associated with putative antagonism of neuropathic pain” (J Med Chem, 2012).

Assays:
[1] = system: BXPC-3; experiment: Induction of apoptosis in human BxPC3 cells assessed as healthy cells at 15 uM using annexin V/7-AAD by FACS analysis (reference value: 79 %); type: functional
[2] = system: IGROV-1; experiment: Cell cycle arrest in human IGROV1 cells assessed as accumulation at G1 phase at 50 uM after 24 hrs using propidium iodide staining by FACS analysis (reference value: 27 %); type: functional
Procedure, shortened: (§1)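 Cells were plated 24 h before treatment and exposed for 24 h at final 0.5, 5, 15 and 50 μM in 0.5% DMSO, against vehicle-treated controls. Cells were then trypsinised and fixed in cold ethanol for 3 h at 4 °C. They were stained in a mix of RNase (200 μg/mL) and PI (1 mg/mL) for 45 min at room temperature in the dark. Flow cytometry used 488 nm excitation and 10 000 gated cells. Phase percentages were assigned from DNA content.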

[3] = system: IGROV-1; experiment: Cell cycle arrest in human IGROV1 cells assessed as accumulation at >G2/M phase at 15 uM after 24 hrs using propidium iodide staining by FACS analysis (reference value: 21 %); type: functional; procedure, shortened: as §1
[4] = system: OVCAR-5; experiment: Antitumor activity against human OVCAR5 cells xenografted in SCID mouse assessed as primary tumor growth inhibition at 55 mg/kg, ip administered 5 consecutive days in a week for two cycles measured after 2 cycles relative to control; type: functional; conditions: OVCAR-5, ip, route intraperitoneal, read-out: TGI
Procedure, shortened: (§2)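 SCID mice carried OVCAR5 xenografts (10^6 cells per inoculum), 16 mice (32 tumors) per group, with ip dosing in 5% Tween 80 from a tumor volume of about 100 mm3. Caliper volume was measured twice weekly and %ΔT/ΔC derived. At termination, primary tumors were weighed and secondary metastases were scored at axillary and bone sites (n = 7−8). Two-tailed t test.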

[5] = system: PC-3; experiment: Induction of apoptosis in human PC3 cells assessed as healthy cells at 50 uM using annexin V/7-AAD by FACS analysis (reference value: 91 %); type: functional
[6] = system: IGROV-1; experiment: Cell cycle arrest in human IGROV1 cells assessed as accumulation at G1 phase at 5 uM after 24 hrs using propidium iodide staining by FACS analysis (reference value: 27 %); type: functional; procedure, shortened: as §1
[7] = system: PC-3; experiment: Antitumor activity against human PC3 cells xenografted in SCID mouse assessed as axillary metastasis at 55 mg/kg, ip administered 5 consecutive days in a week for two cycles measured after 2 cycles relative to control; type: functional; conditions: route intraperitoneal
Procedure, shortened: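 PC3 xenografts were grown in SCID mice (10^6 cells per inoculum), 14 mice (28 tumors) per group, dosed ip from about 100 mm3. The test agent was given in 5% Tween 80; paclitaxel was given in Cremophor diluted in saline, with a vehicle of 1:1 ethanol/Cremophor diluted 1:3 in saline. Volume and %ΔT/ΔC were derived from caliper readings twice weekly. Occurrence of primary tumors and of axillary and bone metastases was scored (n = 7). Two-tailed t test.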

[8] = system: PC-3; experiment: Induction of apoptosis in human PC3 cells assessed as total apoptotic death at 50 uM using annexin V/7-AAD by FACS analysis (reference value: 8 %); type: functional
Procedure, shortened: (§3)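 Cells plated 24 h before treatment, then exposed 24 h to 0.5, 5, 15 or 50 μM compound (final DMSO 0.5%); vehicle controls included. Cells scraped and stained with annexin V-FITC and 7-AAD for 15 min on ice in the dark. Flow cytometry with 488 nm excitation, 10,000 gated cells. Early apoptosis was annexin V+/7-AAD−, late was annexin V+/7-AAD+.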

[9] = (§4) Growth inhibition of human NHDF cells after 48 hrs by SRB assay; type: cell-based; conditions: NHDF cells
Procedure, shortened: (§5)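 Cells grown in RPMI 1640 with 5% heat-inactivated FCS, 2 mM L-glutamine and antibiotics, 37 °C, 5% CO2. Seeded at 3500–30000 cells/well and left 24 h before dosing. DMSO solutions added at 10-fold dilutions from 100 to 0.01 μM for 48 h. Cells TCA-fixed and SRB-stained, absorbance read at 540 nm; GI50 derived against the time-zero plate.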

[10] = system: NHDF; experiment: as §4; type: cell-based; conditions: nhdf, 48 h; procedure, shortened: as §5
[11] = system: IGROV-1; experiment: Induction of apoptosis in human IGROV1 cells assessed as total apoptotic death at 50 uM using annexin V/7-AAD by FACS analysis (reference value: 13 %); type: functional; procedure, shortened: as §3
[12] = system: PC-3; experiment: Induction of apoptosis in human PC3 cells assessed as cleaved caspase3 containing cells at 15 uM by antibody-based FACS analysis (reference value: 3.2 %); type: functional
[13] = system: PC-3; experiment: Induction of apoptosis in human PC3 cells assessed as early apoptosis at 15 uM using annexin V/7-AAD by FACS analysis (reference value: 5 %); type: functional
[14] = system: PC-3; experiment: Cell cycle arrest in human PC3 cells assessed as accumulation at sub G1 phase at 50 uM after 24 hrs using propidium iodide staining by FACS analysis (reference value: 4 %); type: functional
[15] = system: OVCAR-5; experiment: Antitumor activity against human OVCAR5 cells xenografted in SCID mouse assessed as axillary metastasis at 55 mg/kg, ip administered 5 consecutive days in a week for two cycles measured after 2 cycles relative to control; type: functional; conditions: OVCAR-5, ip, route intraperitoneal, read-out: TGI; procedure, shortened: as §2
[16] = system: BXPC-3; experiment: Induction of apoptosis in human BxPC3 cells assessed as early apoptosis at 0.5 uM using annexin V/7-AAD by FACS analysis (reference value: 9 %); type: functional
[17] = system: BXPC-3; experiment: Induction of apoptosis in human BxPC3 cells assessed as late apoptosis at 5 uM using annexin V/7-AAD by FACS analysis (reference value: 9 %); type: functional
[18] = system: PC-3; experiment: Cell cycle arrest in human PC3 cells assessed as accumulation at sub G1 phase at 5 uM after 24 hrs using propidium iodide staining by FACS analysis (reference value: 4 %); type: functional
[19] = system: HL-60(TB); experiment: Growth inhibition of human HL-60(TB) cells after 48 hrs by SRB assay; type: functional; conditions: HL-60, 48 h
Procedure, shortened: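 Cells kept in RPMI 1640 with 5% FCS at 37 °C, 5% CO2, and seeded 24 h before dosing. Compound given from DMSO at 10-fold dilutions, 100 to 0.01 μM, for 48 h. Cells fixed with TCA, stained with SRB, absorbance read at 540 nm. GI50 taken from a time-zero plate.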

[20] = system: MCF7; experiment: Growth inhibition of human MCF7 cells after 48 hrs by SRB assay; type: functional; conditions: MCF7, 48 h; procedure, shortened: as §5
[21] = system: IGROV-1; experiment: Cell cycle arrest in human IGROV1 cells assessed as accumulation at >G2/M phase at 50 uM after 24 hrs using propidium iodide staining by FACS analysis (reference value: 21 %); type: functional; procedure, shortened: as §1
[22] = system: IGROV-1; experiment: Induction of apoptosis in human IGROV1 cells assessed as total apoptotic death at 15 uM using annexin V/7-AAD by FACS analysis (reference value: 13 %); type: functional; procedure, shortened: as §3
[23] = system: BXPC-3; experiment: Cell cycle arrest in human BxPC3 cells assessed as accumulation at sub G1 phase at 15 uM after 24 hrs using propidium iodide staining by FACS analysis (reference value: 9 %); type: functional; procedure, shortened: as §1
[24] = system: BXPC-3; experiment: Induction of apoptosis in human BxPC3 cells assessed as cleaved caspase3 containing cells at 5 uM by antibody-based FACS analysis (reference value: 8.2 %); type: functional
[25] = system: PC-3; experiment: Cell cycle arrest in human PC3 cells assessed as accumulation at G2 phase at 50 uM after 24 hrs using propidium iodide staining by FACS analysis (reference value: 12 %); type: functional
[26] = read-out: LC50 (the source's name)

`CN1CCN(CCCc2ccc(C(c3ccccc3)C34CC5CC(CC(C5)C3)C4)cc2)CC1` (stereo not given) gave an Activity [1] of 35%, an Activity [2] of 30% and an Activity [3] of 17%. It also gave an inhibition in vivo at 55 mg/kg [4] of 46.9%, an Activity [5] of 43% and an Activity [6] of 29%. The Activity [7] was 0%, the Activity [8] was 23% and the GI50 at 48 h [9] was 9.68 µM. For the same compound, the LC50 [10] was 100 µM, the TGI [10] was 78.2 µM and the Activity [11] was 64%. The Activity [12] was 2.5%, the Activity [13] was 9% and the Activity [14] was 12%. For the same compound, the inhibition in vivo at 55 mg/kg [15] was 25%, the Activity [16] was 10% and the Activity [17] was 10%. It also gave an Activity [18] of 11%, a GI50 [19] of 0.00402 µM and a TGI [19] of 0.00788 µM. For the same compound, the CC50 [19, 26] was 0.1 µM, the GI50 [20] was 3.2 µM and the TGI [20] was 6.1 µM. It also gave a CC50 [20, 26] of 0.009 µM, an Activity [21] of 15% and an Activity [22] of 57%. The Activity [23] was 24%, the Activity [24] was 4% and the Activity [25] was 11%.
